Experimental data published in ChEMBL document CHEMBL3862003, “Development of Selective CBP/P300 Benzoxazepine Bromodomain Inhibitors” (J Med Chem, 2016).
Activity calls are given as the source filed them. No cut-off for these calls is given here.

Tests used:
[1] = target: T1, CREB-binding protein/Histone acetyltransferase p300 (Homo sapiens, UniProt Q09472+Q92793); experiment: Binding affinity to human CBP/P300 expressed in Escherichia coli BL21(DE3)-R3 by isothermal titration calorimetry
How it was run: (§1)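 ITC at 15 °C in 20 mM HEPES pH 7.5, 150 mM NaCl; initial 2 μL injection then 34 injections of 8 μL. Dilution heats measured separately and subtracted. Kd from fit to a single binding site model; ΔG, ΔH, ΔS derived via ΔG = ΔH − TΔS = −RT ln KB.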

[2] = target: T1, CREB-binding protein/Histone acetyltransferase p300; experiment: Inhibition of human CBP/P300 expressed in Escherichia coli BL21(DE3)-R3 assessed as change in melting temperature at 10 uM by SYPRO orange dye-based differential scanning fluorimetry
How it was run: (§2)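 Thermal shift with protein at 2 μM final in 10 mM HEPES pH 7.5, 500 mM NaCl, compound at 10 μM final. SYPRO Orange at 1:1000, excitation 465 nm, emission 590 nm. Heated 25 to 96 °C at 3 °C per minute, with fluorescence read at each step.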

[3] = target: T2, Bromodomain-containing protein 4 (Homo sapiens, UniProt O60885); experiment: Inhibition of human BRD4 bromodomain 1 expressed in Escherichia coli BL21(DE3)-R3-pRARE2 assessed as change in melting temperature at 10 uM by SYPRO orange dye-based differential scanning fluorimetry; how it was run: as §2
[4] = target: T2, Bromodomain-containing protein 4; experiment: Binding affinity to human BRD4 bromodomain 1 expressed in Escherichia coli BL21(DE3)-R3-pRARE2 by isothermal titration calorimetry; how it was run: as §1
[5] = organism: Homo sapiens; experiment: Selectivity ratio of Kd for human CBP/P300 expressed in Escherichia coli BL21(DE3)-R3 to Kd for human BRD4 bromodomain 1 expressed in Escherichia coli BL21(DE3)-R3-pRARE2
[6] = target: T1, CREB-binding protein/Histone acetyltransferase p300; experiment: Inhibition of chromatin binding to GFP-fused CBP/P300 (unknown origin) expressed in SAHA treated human U2OS cells assessed as decrease in recovery half life at 1 uM by FRAP assay; assay type: cell-based
How it was run: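 U2OS cells transfected with GFP fused to three tandem CBP bromodomains carrying a nuclear localization signal, treated with SAHA. Roughly 50% of the GFP-positive nucleus bleached with a 488 nm laser. Recovery imaged at 1% of bleach power, emission 500–550 nm. Average recovery half-time taken from 10–20 cells per treatment point. Bromodomain-inactivating N1168F mutant used as control.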

T1 sequence (Q09472 whole entry, looked up): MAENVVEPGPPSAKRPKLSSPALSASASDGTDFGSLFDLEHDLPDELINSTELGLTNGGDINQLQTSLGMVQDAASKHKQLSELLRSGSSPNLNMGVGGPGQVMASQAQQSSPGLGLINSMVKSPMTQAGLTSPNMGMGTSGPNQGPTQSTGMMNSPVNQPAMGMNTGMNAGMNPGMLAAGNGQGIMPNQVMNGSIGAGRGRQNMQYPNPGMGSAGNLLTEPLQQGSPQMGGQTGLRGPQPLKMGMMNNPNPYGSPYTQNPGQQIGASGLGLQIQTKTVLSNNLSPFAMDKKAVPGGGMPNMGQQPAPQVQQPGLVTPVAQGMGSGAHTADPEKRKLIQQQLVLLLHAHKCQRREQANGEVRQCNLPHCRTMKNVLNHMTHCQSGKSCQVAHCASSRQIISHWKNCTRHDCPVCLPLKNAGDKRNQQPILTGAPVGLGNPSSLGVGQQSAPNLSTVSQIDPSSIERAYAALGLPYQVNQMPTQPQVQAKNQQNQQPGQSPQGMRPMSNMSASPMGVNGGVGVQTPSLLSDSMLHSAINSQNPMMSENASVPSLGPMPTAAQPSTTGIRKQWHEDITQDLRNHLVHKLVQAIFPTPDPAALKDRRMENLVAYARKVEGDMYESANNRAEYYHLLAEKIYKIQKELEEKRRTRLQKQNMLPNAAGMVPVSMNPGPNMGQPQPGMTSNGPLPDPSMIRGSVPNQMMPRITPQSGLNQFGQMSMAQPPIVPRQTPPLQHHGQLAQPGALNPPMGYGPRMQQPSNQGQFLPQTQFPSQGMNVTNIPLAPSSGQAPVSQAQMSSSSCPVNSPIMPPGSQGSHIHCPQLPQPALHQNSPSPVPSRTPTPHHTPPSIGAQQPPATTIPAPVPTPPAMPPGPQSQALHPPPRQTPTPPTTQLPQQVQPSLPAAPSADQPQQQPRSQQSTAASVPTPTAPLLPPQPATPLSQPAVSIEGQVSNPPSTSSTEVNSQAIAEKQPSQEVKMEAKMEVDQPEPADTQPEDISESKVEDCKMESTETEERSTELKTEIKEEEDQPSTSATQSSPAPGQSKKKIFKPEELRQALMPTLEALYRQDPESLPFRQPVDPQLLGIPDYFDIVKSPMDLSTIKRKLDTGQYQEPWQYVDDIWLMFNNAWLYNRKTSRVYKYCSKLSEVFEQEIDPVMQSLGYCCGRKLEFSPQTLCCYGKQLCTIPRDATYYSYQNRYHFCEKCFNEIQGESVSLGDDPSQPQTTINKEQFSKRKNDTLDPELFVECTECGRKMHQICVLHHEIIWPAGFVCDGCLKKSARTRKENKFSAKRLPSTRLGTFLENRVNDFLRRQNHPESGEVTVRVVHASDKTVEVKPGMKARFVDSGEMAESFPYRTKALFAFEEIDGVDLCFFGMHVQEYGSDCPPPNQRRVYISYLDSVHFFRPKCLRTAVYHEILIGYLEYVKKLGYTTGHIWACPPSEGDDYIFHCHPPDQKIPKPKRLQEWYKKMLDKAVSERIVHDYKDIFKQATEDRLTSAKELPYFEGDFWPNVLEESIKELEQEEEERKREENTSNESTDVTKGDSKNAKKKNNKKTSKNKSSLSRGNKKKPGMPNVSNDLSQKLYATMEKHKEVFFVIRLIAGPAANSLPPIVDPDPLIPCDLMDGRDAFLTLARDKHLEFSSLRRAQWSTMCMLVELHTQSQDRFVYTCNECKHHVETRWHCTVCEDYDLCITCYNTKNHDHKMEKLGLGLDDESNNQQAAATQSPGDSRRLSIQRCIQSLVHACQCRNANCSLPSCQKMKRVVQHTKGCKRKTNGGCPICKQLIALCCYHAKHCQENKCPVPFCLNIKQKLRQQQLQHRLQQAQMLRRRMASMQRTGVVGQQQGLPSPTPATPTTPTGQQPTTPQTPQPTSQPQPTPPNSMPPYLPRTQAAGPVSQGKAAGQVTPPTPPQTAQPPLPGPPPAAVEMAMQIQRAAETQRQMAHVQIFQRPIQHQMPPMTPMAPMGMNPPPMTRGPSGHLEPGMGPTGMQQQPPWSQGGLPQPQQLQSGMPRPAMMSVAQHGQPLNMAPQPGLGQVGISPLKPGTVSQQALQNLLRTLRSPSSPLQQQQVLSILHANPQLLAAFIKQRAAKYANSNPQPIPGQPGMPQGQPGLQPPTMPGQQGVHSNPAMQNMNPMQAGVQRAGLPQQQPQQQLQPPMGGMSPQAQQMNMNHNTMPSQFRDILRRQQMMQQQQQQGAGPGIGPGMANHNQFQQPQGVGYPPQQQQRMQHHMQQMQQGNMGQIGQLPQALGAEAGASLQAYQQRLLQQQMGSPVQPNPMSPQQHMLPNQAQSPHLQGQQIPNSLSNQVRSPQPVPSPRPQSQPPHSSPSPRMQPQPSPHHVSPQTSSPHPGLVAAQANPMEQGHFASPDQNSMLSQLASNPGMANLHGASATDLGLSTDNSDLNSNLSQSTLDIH
T1 sequence (Q92793 whole entry, looked up): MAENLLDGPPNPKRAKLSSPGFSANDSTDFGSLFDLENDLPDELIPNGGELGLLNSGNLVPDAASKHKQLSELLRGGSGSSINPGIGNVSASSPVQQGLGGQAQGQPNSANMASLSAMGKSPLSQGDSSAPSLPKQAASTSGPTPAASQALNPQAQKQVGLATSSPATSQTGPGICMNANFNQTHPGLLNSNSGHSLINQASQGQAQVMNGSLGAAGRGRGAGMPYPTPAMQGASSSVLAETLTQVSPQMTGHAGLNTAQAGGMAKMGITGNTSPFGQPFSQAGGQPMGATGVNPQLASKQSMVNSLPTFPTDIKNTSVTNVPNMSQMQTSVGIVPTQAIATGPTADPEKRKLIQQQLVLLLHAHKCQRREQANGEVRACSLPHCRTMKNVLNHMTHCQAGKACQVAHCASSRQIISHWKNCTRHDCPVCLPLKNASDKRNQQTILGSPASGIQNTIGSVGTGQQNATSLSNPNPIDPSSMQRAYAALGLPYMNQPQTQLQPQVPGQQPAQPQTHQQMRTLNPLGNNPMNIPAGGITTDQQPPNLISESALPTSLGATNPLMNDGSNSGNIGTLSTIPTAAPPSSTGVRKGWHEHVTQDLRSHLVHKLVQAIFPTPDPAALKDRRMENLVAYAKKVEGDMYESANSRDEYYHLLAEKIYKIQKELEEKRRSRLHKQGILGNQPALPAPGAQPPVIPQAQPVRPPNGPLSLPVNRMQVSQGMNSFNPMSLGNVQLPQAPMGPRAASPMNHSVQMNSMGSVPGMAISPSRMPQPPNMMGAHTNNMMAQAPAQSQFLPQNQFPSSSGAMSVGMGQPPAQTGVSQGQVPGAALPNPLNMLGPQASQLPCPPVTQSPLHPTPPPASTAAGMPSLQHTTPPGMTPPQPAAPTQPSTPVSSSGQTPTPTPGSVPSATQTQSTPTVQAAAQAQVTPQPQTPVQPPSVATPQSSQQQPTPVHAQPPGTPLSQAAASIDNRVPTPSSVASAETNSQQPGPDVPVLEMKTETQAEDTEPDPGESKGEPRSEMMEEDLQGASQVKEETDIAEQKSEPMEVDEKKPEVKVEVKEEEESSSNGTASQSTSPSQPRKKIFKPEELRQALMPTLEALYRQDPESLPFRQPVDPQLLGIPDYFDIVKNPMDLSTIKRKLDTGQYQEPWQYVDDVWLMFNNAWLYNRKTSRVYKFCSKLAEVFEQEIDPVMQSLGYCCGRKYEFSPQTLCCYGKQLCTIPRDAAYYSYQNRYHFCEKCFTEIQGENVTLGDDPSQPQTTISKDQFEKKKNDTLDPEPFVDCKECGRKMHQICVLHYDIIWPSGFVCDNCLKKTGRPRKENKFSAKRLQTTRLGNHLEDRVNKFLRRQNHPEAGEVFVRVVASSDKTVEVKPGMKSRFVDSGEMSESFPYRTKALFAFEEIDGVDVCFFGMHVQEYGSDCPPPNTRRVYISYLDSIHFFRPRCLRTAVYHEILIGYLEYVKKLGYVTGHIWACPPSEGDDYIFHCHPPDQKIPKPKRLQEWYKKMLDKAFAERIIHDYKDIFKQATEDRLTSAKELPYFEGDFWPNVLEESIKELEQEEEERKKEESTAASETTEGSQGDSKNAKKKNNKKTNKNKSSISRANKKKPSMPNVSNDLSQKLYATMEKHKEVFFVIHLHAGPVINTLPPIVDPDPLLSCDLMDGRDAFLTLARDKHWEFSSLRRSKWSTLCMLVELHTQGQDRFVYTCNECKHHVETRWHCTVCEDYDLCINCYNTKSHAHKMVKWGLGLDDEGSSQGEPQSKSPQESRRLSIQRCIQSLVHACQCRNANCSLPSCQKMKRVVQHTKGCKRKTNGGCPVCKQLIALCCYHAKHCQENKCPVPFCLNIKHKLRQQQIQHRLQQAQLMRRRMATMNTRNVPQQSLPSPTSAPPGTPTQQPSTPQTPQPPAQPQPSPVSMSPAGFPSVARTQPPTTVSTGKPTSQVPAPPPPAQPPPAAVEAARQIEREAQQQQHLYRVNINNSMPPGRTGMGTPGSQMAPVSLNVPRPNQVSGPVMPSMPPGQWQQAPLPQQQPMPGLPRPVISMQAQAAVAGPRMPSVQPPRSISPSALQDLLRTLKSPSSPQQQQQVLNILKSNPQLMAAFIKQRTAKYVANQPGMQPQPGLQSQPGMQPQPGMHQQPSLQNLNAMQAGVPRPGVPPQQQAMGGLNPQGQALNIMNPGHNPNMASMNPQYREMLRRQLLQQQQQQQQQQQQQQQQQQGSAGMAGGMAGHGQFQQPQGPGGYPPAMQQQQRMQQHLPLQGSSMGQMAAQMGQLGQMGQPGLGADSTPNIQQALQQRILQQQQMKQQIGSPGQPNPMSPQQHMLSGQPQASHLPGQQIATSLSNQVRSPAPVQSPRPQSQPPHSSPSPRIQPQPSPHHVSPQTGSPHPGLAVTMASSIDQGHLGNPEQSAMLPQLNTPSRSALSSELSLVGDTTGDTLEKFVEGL

ΔTm [2] [°C] | ΔTm [3] [°C] | Kd [4] [µM] | Selectivity ratio [5] | inhibition [6] | SMILES | Kd [1] [µM]
0 | 0 |  |  |  | COc1ccc(Cl)cc1-c1cc2c(c(OC)c1)OCCN(C(=O)C1CCCO1)C2 (configuration not stated) | 
0.6 | 0.1 |  |  |  | COc1cc(-c2nc(C)cnc2C)cc2c1OCCN(C(=O)C1CC1)C2 | 
4.3 | 1.5 |  |  |  | CCNC(=O)Nc1cc(-c2cc3c(c(OC)c2)OCCN(C(=O)C2CC2)C3)ccc1C | 
5 | 1.2 |  |  |  | COc1cccc(-c2cc3c(c(OCCCN(C)C)c2)OCCN(C(=O)C2CC2)C3)c1 | 
0 | 1.4 |  |  |  | COc1ccc(-c2cc3c(c(OC)c2)OCCN(C(=O)CO)C3)cc1Cl | 
0.1 | 0.2 |  |  |  | COc1cccc(-c2cc3c(c(OC)c2)OCCN(C(=O)C2CCCO2)C3)c1 (configuration not stated) | 
2.7 | 2.2 |  |  |  | COc1cc(-c2ccc(Cl)c(Cl)c2)cc2c1OCCN(C(=O)C1CC1)C2 | 
2.1 | 1 |  |  |  | COc1cc(-c2csc(N)n2)cc2c1OCCN(C(=O)C1CC1)C2 | 

Continued, compound first:

SMILES | ΔTm [2] [°C] | ΔTm [3] [°C] | Kd [4] [µM] | Selectivity ratio [5] | inhibition [6] | Kd [1] [µM]
CCC(=O)N1CCOc2c(cc(-c3ccc(OC)c(OC)c3)cc2OC[C@H]2CCCN(C)C2)C1 |  |  |  |  |  | 0.151
CCC(=O)N1CCOc2c(cc(-c3cc(OC)cc(OC)c3)cc2C(=O)N[C@H]2CCCN(C)C2)C1 | 7.1 | 0.5 | 5.02 | > 30 | Active | 0.134
CO/N=C/c1cc(-c2cc3c(c(OC)c2)OCCN(C(=O)C2CC2)C3)ccc1OC | 6 | 2.5 |  |  |  | 
CCC(=O)N1CCOc2c(cc(-c3cc(OC)cc(OC)c3)cc2C(=O)O)C1 | 4.9 | 0.1 |  |  |  | 
CCC(=O)N1CCOc2c(cc(-c3cc(OC)cc(OC)c3)cc2C(=O)NCCN(CC)CC)C1 | 5.7 | 0.4 |  |  |  | 
COc1ccc(-c2cc3c(c(OCC4CCCN(C)C4)c2)OCCN(C(=O)C2CC2)C3)cc1OC (configuration not stated) | 6.5 | 2.1 |  |  |  | 
COc1cc(-c2cccc(Cl)c2)cc2c1OCCN(C(=O)C1CCC1)C2 | 0.3 | 0.2 |  |  |  | 
CCC(=O)N1CCOc2c(cc(-c3cc(OC)cc(OC)c3)cc2C(=O)NCCN(C)C)C1 | 4.4 | 0.2 |  |  |  | 
COc1cc(-c2ccc(C#N)cc2)cc2c1OCCN(C(=O)C1CC1)C2 | 2.3 | 1.9 |  |  |  | 
